PubChem BioAssay
Active and inactive are the calls of the source.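 How the source made its calls, unless noted: active means viability at or under a set limit in both replicates, limit being median viability minus 3 SD (cut at about 48% in these data, passing the limit was not always enough); inconclusive means at or under the limit in just one replicate; inactive means at or above the limit in both replicates.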

Tests used:
[1] = Her2 expression decrease, cell viability multiplex – SKBR3 breast tumor cells, AlphaScreen, ATP viability, primary screen (AID 461;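 active means Her2 level under about 52% in both replicate screens, with viability over 70% of control, limit read from the data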;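 on Her2 level: lower value means less Her2 protein in the cells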;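 on viability: percent of carrier control wells set as 100% viability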); conditions: SKBR3 Her2 protein level, 18-24 h, measured here: SKBR3 viability, ATP luminescence, at 10 µM
[2] = molecular target: Receptor tyrosine-protein kinase erbB-2 (Homo sapiens) (UniProt P04626); experiment: as above; conditions: 18-24 h, at 10 µM, stronger effect = lower value
[3] = reduced viability of SK-BR-3 breast cancer cells – cell-based, 24 h, human, pilot screen (AID 572;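 active means viability at or below 10% of carrier control in both of two separate runs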;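 further: compound exposure lasted between 18 and 24 h rather than exactly 24 h; 100% = carrier-treated control wells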); conditions: SK-BR-3 viability, CellTiter-Glo luminescence, at 10 µM, stronger effect = lower value
[4] = HUVEC growth inhibition – cell-based, human, primary screen (AID 575;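 active means viability at or below 30% in both replicate assays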;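 further: 100% = median of untreated cell wells with 0.1% DMSO on each plate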); conditions: HUVEC proliferation, CellTiter-Glo luminescence, 72 h; at 10 µM; stronger effect = lower value
How it was run: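 Timing: 72 h treatment at 37 °C; material: HUVEC primary cells; technique: CellTiter-Glo luminescence measuring cellular ATP; controls: vehicle and MePR control wells; measure: percent of median DMSO-control luminescence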

[5] = H69AR cell proliferation blockers – human, duplicate replicates, primary screen (AID 580); conditions: H69AR lung tumor cells viability, ATP luminescence, 72 h; at 10 µM; stronger effect = lower value;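 further: 100% = mean luminescence of untreated wells and 0% = no signal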
[6] = MRP1 drug-resistance reversers in H69AR cells – cell-based, doxorubicin co-treatment, pilot screen (AID 601;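 active means viability loss from added drug above about 55%, and viability with drug at most 40%, in both replicates, limit read from the data, passing the limit was not always enough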); conditions: CellTiter-Glo, 72 h, at 10 µM; for differential viability (reversal): stronger effect = higher value
[7] = yeast transport mutant growth inhibition pilot in 384-well plates, post-Golgi transport modulator project (AID 636; in the data active means inhibition above about 31%); conditions: absorbance 615 nm, about 18 h, stronger effect = higher value
[8] = growth suppression of yeast trafficking mutant, preliminary HTS, modulators of trafficking downstream of Golgi apparatus project, 1536-format plate, OD 615 nm (AID 637; in the data active means inhibition above about 30%); conditions: yeast transport mutant growth, absorbance 615 nm, 18 h; stronger effect = higher value
[9] = H69AR cells + 2 uM doxorubicin, measured here: viability with 2 uM doxorubicin, stronger effect = lower value
[10] = H69AR cells, compound alone cytotoxicity

Sequence of Receptor tyrosine-protein kinase erbB-2 (Homo sapiens) (P04626 whole entry, looked up): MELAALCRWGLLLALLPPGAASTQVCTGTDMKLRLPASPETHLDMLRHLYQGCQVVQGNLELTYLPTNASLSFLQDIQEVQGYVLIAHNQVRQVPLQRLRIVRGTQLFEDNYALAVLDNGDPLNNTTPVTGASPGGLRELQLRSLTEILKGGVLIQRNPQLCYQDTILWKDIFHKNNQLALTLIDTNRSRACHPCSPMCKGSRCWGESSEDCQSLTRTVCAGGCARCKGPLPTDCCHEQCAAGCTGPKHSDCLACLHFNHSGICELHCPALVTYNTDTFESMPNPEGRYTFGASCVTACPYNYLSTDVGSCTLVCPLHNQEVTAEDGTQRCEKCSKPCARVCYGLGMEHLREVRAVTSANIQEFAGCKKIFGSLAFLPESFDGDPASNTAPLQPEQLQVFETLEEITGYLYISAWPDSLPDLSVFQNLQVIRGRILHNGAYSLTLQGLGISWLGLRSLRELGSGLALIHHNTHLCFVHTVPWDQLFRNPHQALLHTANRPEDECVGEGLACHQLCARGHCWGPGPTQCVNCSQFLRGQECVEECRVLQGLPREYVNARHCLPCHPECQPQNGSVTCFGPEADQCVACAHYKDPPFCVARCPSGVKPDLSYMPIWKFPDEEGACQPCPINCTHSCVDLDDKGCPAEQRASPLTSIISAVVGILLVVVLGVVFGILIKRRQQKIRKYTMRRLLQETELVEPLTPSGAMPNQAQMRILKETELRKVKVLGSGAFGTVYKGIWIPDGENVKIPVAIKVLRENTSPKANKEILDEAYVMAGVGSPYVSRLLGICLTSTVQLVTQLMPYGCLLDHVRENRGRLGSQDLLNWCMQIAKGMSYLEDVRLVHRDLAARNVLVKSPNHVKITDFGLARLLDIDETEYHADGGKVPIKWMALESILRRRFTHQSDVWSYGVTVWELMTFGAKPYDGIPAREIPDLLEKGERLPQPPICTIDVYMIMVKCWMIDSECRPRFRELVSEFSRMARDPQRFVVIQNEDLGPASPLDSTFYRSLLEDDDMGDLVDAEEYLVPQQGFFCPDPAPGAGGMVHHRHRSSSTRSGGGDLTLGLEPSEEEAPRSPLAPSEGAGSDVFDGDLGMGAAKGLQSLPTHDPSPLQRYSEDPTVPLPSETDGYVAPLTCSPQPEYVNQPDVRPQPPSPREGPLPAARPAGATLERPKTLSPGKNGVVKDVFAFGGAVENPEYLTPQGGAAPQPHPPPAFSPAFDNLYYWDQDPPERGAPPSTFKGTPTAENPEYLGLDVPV

Compound	viability [1]	Her2 level [2]	viability [3]	viability [4]	viability [5]	differential viability (reversal) ([6]; H69AR cells + 2 uM doxorubicin)	viability [6, 9]	viability [6, 10]	inhibition [7]	inhibition [8]
Nc1c(C(=O)NCc2ccco2)nnn1Cc1ccccc1	85.5%	102% (inactive)	85.5% (inactive)	92.1% (inactive)	96% (inactive)	0.935% (inactive)	95.1%	96%	-6.32% (inactive)	3.33% (inactive)
O=C(CN1CCN(c2nc(-c3ccccc3)cs2)CC1)Nc1ccc2c(c1)OCO2	90.5%	99% (inactive)	90.5% (inactive)	89.9% (inactive)	101% (inactive)	5.71% (inactive)	95.5%	101%	-3.87% (inactive)	-7.1% (inactive)
CCN(C(=O)CN1CCN(c2ccccc2OC)CC1)c1c(N)n(Cc2ccccc2)c(=O)[nH]c1=O	113%	102% (inactive)	113% (inactive)	98.7% (inactive)	100% (inactive)	9.64% (inactive)	90.8%	100%	-8% (inactive)	-0.16% (inactive)
CC(C)CC(=O)N1CCN(S(=O)(=O)c2ccc(F)cc2)CC1	86.5%	102% (inactive)	86.5% (inactive)	86.5% (inactive)	94.9% (inactive)	9.04% (inactive)	85.8%	94.9%	2.56% (inactive)	27% (inactive)
Cc1cccc(NC(=O)c2cnc3sccn3c2=O)n1	99%	98.5% (inactive)	99% (inactive)	95.8% (inactive)	100% (inactive)	8.25% (inactive)	92.2%	100%	0.13% (inactive)	2.83% (inactive)
O=C(COC(=O)Cc1cccc(C(F)(F)F)c1)NCC1CCCO1 (stereo not given)	94%	98.5% (inactive)	94% (inactive)	96.5% (inactive)	96.4% (inactive)	22.8% (inactive)	73.5%	96.4%	-5.13% (inactive)	-4.36% (inactive)
Cn1c2c(c(=O)[nH]c1=O)C(NC(=O)c1ccco1)(C(F)(F)F)C(=O)N2 (stereo not given)	112%	118% (inactive)	112% (inactive)	93.3% (inactive)	96.5% (inactive)	4.25% (inactive)	92.3%	96.5%	-1.45% (inactive)	0.66% (inactive)
CC(C)(C)n1nnnc1C(c1cccc(C#N)c1)N1CCC(Cc2ccccc2)CC1 (stereo not given)	87.5%	86% (inactive)	87.5% (inactive)	114% (inactive)	86.1% (inactive)	-0.44% (inactive)	86.6%	86.1%	-0.79% (inactive)	1.77% (inactive)
